Measured values as given in ChEMBL document CHEMBL4020756, “Discovery of novel substituted benzo-anellated 4-benzylamino pyrrolopyrimidines as dual EGFR and VEGFR2 inhibitors” (Bioorg Med Chem Lett, 2017).
pIC50, pKi: −log10 of the molar value. One block for each compound: values may come before it.

Assays:
[1] = target: Vascular endothelial growth factor receptor 2 (Homo sapiens, UniProt P35968); assay: Inhibition of VEGFR2 (unknown origin) using poly(Glu,Tyr)4:1 as substrate in presence of [gamma-33P]-ATP after 60 mins by scintillation counting analysis; conditions: for pKi: read-out: Ki
Outline: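 Radiometric ATP-competition assay at 30 °C for 60 min. Kinase was 20 ng/50 µL with Poly(Glu,Tyr)4:1 substrate at 125 ng/50 µL. Buffer was 70 mM HEPES-NaOH pH 7.5 with 3 mM MgCl2, 3 mM MnCl2, 3 µM orthovanadate, 1.2 mM DTT, 50 µg/mL PEG20000 and 15 µM [γ-33P]-ATP. The stop was 2% phosphoric acid, and 33Pi incorporation was counted by scintillation. Ten concentrations from 3 nM to 100 µM gave IC50.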

[2] = target: Epidermal growth factor receptor (Homo sapiens, UniProt P00533); assay: Inhibition of EGFR (unknown origin) using poly(Glu,Tyr)4:1 as substrate in presence of [gamma-33P]-ATP after 60 mins by scintillation counting analysis
HOP-62 = assay: Growth inhibition of human HOP62 cells at 10 uM after 48 hrs by sulforhodamine assay relative to control; assay type: functional; conditions: HOP-62, 48 h, read-out: GI
Outline: (§1)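 Tested at a single 10 µM concentration in the NCI tumour cell panel screen. Growth inhibition was read by sulforhodamine B staining.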

BT-549 = assay: Growth inhibition of human BT549 cells at 10 uM after 48 hrs by sulforhodamine assay relative to control; assay type: functional; conditions: BT-549, 48 h, read-out: GI; outline: as §1
Hs-578T = assay: Growth inhibition of human Hs578T cells at 10 uM after 48 hrs by sulforhodamine assay relative to control; assay type: functional; conditions: read-out: GI; outline: as §1
MDA-MB-231 = assay: Growth inhibition of human MDA-MB-231 cells at 10 uM after 48 hrs by sulforhodamine assay relative to control; assay type: functional; conditions: MDA-MB-231, 48 h, read-out: GI; outline: as §1
MDA-MB-468 = assay: Growth inhibition of human MDA-MB-468 cells at 10 uM after 48 hrs by sulforhodamine assay relative to control; assay type: functional; conditions: MDA-MB-468, 48 h, read-out: GI; outline: as §1
HOP-92 = assay: Growth inhibition of human HOP92 cells at 10 uM after 48 hrs by sulforhodamine assay relative to control; assay type: functional; conditions: HOP-92, 48 h, read-out: GI; outline: as §1
NCI-H460 = assay: Growth inhibition of human NCI-H460 cells at 10 uM after 48 hrs by sulforhodamine assay relative to control; assay type: functional; conditions: NCI-H460, 48 h, read-out: GI; outline: as §1
[3] = target: Protein kinase C alpha type (Homo sapiens, UniProt P17252); assay: Inhibition of PKC alpha (unknown origin)
Outline: (§2)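 ATP-competition kinase assay run at several inhibitor concentrations. Reduced phosphorylation of the kinase substrate was measured by scintillation counting, and IC50 values were derived.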

[4] = target: Interleukin-1 receptor-associated kinase 1 (Homo sapiens, UniProt P51617); assay: Inhibition of IRAK (unknown origin); outline: as §2
[5] = target: Serine/threonine-protein kinase MARK1 (Homo sapiens, UniProt Q9P0L2); assay: Inhibition of MARK1 (unknown origin); outline: as §2
Myotonin-protein kinase = Myotonin-protein kinase (Homo sapiens, UniProt Q09013); assay: Inhibition of DMPK (unknown origin); outline: as §2
[6] = target: Tyrosine-protein kinase ABL1 (Homo sapiens, UniProt P00519); assay: Inhibition of c-Abl (unknown origin); outline: as §2
[7] = target: Death-associated protein kinase 1 (Homo sapiens, UniProt P53355); assay: Inhibition of DAPK1 (unknown origin); outline: as §2
[8] = target: Tyrosine-protein kinase JAK2 (Homo sapiens, UniProt O60674); assay: Inhibition of JAK2 (unknown origin); outline: as §2
[9] = target: Mitogen-activated protein kinase kinase kinase 2 (Homo sapiens, UniProt Q9Y2U5); assay: Inhibition of MEKK2 (unknown origin); outline: as §2
[10] = target: Activin receptor type-1-like (Homo sapiens, UniProt P37023); assay: Inhibition of ALK1 (unknown origin); outline: as §2
[11] = Solubility of the compound in pH 7.5 HEPES-NaOH buffer at > 100 uM; assay type: physicochemical
Wee1-like protein kinase = Wee1-like protein kinase (Homo sapiens, UniProt P30291); assay: Inhibition of Wee1 (unknown origin); outline: as §2
[12] = target: Casein kinase I isoform alpha (Homo sapiens, UniProt P48729); assay: Inhibition of CK1 alpha (unknown origin); outline: as §2
[13] = target: Mitogen-activated protein kinase kinase kinase 21 (Homo sapiens, UniProt Q5TCX8); assay: Inhibition of MLK4 (unknown origin); outline: as §2
[14] = target: Dual specificity mitogen-activated protein kinase kinase 1 (Homo sapiens, UniProt Q02750); assay: Inhibition of MEK1 (unknown origin); outline: as §2
Sequence of Dual specificity mitogen-activated protein kinase kinase 1 (Q02750 whole entry): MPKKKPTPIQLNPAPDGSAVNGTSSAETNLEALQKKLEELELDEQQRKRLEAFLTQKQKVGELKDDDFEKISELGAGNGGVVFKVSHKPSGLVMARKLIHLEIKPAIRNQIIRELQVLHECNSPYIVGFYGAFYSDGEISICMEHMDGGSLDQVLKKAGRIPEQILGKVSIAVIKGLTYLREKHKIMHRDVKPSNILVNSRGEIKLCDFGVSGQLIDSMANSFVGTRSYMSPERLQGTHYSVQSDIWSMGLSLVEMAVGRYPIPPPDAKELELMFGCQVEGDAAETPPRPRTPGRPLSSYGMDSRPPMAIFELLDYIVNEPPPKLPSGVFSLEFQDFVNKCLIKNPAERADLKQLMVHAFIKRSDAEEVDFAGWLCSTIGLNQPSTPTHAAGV

Sequence of Epidermal growth factor receptor (P00533 whole entry): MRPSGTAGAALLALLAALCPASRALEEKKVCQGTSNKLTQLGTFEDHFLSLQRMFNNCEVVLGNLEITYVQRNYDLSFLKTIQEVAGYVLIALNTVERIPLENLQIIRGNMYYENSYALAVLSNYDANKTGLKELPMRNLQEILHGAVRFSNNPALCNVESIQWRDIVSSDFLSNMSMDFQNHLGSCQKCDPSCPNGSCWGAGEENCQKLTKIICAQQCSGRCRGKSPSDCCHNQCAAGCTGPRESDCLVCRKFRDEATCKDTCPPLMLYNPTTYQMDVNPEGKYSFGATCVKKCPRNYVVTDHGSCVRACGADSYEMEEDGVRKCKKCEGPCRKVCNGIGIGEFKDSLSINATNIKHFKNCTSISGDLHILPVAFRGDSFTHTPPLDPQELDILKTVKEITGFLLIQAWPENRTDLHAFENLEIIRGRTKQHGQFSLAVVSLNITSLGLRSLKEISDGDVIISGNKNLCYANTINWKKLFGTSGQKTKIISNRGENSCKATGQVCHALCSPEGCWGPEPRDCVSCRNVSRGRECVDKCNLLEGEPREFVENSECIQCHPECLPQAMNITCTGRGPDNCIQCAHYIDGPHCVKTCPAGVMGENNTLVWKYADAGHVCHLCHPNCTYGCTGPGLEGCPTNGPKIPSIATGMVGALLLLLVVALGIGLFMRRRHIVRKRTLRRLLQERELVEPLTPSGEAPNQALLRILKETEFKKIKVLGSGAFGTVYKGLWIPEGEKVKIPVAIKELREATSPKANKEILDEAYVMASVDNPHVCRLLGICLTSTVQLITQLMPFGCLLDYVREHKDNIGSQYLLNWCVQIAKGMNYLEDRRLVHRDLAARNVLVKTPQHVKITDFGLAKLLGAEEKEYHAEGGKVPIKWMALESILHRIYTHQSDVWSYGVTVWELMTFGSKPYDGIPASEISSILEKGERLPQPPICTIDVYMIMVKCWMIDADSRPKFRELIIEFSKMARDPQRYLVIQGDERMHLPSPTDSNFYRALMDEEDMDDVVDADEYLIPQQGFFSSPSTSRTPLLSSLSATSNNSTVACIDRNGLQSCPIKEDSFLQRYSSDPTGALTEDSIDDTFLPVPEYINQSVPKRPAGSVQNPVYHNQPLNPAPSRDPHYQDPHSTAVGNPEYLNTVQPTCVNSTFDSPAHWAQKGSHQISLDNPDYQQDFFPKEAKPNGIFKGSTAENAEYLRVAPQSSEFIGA
Sequence of Vascular endothelial growth factor receptor 2 (P35968 whole entry): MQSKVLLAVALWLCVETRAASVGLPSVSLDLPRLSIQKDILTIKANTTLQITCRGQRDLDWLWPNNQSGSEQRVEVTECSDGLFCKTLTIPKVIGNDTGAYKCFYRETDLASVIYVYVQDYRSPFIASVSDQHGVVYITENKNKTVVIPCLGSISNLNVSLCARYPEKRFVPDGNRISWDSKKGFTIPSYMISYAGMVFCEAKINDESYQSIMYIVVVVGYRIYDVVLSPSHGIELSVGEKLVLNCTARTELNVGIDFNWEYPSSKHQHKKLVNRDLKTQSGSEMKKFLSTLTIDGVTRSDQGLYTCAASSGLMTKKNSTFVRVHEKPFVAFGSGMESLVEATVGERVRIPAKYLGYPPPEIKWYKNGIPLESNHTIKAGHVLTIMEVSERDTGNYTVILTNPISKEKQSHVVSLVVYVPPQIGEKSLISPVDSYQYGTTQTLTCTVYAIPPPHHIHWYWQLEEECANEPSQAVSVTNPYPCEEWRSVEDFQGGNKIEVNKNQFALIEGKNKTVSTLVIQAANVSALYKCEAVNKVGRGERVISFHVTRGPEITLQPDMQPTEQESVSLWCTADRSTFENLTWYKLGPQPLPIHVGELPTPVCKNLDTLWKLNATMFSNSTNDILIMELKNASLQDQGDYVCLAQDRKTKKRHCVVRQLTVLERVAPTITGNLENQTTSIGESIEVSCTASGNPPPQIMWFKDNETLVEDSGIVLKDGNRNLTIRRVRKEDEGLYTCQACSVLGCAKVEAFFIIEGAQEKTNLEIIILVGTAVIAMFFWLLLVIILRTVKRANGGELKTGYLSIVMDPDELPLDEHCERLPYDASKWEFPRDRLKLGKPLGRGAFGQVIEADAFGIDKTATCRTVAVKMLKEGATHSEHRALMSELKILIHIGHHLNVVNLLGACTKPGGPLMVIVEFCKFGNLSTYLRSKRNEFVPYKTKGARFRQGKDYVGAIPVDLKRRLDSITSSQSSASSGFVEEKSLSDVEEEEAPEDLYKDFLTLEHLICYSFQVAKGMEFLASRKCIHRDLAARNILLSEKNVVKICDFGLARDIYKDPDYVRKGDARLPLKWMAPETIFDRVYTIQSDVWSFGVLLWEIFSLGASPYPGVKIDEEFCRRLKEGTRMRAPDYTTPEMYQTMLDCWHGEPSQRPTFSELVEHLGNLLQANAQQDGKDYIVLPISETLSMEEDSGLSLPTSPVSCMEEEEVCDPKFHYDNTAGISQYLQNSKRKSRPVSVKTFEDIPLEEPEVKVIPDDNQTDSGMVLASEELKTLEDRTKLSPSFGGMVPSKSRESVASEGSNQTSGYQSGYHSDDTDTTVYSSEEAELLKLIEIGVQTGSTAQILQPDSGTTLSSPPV
Sequence of Death-associated protein kinase 1 (P53355 whole entry): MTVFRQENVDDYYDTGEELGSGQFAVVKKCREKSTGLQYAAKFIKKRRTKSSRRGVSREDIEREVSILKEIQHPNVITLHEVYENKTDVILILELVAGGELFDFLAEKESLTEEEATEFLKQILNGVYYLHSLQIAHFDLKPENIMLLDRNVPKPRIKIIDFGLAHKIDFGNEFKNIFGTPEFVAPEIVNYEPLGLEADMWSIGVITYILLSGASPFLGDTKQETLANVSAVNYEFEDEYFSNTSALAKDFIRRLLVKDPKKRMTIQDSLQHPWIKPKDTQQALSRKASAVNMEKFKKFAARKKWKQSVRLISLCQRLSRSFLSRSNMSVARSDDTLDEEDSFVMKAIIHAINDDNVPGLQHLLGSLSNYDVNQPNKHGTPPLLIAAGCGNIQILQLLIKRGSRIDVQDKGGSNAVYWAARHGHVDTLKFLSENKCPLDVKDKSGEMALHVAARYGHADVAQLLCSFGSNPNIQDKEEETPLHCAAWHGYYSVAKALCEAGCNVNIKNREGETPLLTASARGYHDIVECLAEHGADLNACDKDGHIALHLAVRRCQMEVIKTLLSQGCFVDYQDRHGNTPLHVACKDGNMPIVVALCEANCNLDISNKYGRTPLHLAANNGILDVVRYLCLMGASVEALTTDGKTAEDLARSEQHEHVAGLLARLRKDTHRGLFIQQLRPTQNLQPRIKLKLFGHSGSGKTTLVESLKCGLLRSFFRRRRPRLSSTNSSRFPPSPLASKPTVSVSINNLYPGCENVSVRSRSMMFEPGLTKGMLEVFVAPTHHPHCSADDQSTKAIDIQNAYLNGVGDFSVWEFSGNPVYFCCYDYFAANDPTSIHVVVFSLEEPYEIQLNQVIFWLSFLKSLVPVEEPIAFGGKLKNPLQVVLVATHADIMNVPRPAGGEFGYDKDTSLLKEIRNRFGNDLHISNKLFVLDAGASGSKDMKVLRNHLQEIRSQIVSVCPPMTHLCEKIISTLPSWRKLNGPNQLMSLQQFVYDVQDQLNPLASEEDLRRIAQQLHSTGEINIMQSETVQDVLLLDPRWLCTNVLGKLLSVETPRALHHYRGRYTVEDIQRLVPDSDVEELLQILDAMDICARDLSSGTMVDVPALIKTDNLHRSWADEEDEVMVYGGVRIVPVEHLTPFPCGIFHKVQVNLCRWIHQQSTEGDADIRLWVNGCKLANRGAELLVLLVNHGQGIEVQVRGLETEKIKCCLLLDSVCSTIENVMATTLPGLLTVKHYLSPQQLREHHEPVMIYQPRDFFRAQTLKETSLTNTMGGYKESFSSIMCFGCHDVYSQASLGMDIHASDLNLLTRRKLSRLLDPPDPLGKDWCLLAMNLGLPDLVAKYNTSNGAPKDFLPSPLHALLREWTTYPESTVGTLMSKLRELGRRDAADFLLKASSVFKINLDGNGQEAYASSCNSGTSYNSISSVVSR
Sequence of Wee1-like protein kinase (P30291 whole entry, canonical isoform): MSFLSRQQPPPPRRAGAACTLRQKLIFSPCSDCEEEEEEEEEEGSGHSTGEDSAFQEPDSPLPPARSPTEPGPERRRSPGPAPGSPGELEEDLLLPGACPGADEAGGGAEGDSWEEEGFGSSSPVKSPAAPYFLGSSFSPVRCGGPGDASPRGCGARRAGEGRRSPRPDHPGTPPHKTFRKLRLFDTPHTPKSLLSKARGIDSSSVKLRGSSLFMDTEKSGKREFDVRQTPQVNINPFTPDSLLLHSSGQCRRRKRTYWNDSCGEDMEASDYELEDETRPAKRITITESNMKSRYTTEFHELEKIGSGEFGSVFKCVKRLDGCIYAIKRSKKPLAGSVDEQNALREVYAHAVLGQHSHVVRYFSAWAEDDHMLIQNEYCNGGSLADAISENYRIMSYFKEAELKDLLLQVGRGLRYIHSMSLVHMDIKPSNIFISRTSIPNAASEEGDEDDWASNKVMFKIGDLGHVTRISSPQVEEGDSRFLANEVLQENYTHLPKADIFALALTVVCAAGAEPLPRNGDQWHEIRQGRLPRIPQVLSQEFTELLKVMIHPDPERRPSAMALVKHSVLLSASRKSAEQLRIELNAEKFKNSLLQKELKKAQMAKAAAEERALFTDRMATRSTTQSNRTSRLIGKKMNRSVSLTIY

Compound: Nc1nc(NCCc2ccccc2)c2c(n1)[nH]c1ccc(O)cc12
pKi [1]: 5.35
pKi [2]: 6.19

Compound: Nc1nc(NCc2ccccc2)c2c(n1)[nH]c1cc(Br)c(O)cc12
Ki [1]: Not Active
pKi [2]: 6.43

Compound: COc1ccc(CNc2nc(N)nc3[nH]c4ccc(O)cc4c23)cc1OC
pKi [1]: 4.96
pKi [2]: 5.43

Compound: C[C@H](Nc1nc(N)nc2[nH]c3ccc(O)cc3c12)c1ccccc1
pKi [1]: 5.38
pKi [2]: 6.28

Compound: Cc1cc2[nH]c3nc(N)nc(NCc4ccc(Cl)cc4)c3c2cc1O
Ki [1]: Not Active
pKi [2]: 6.96

Compound: COc1cccc(CNc2nc(N)nc3[nH]c4ccc(O)cc4c23)c1
pKi [1]: 5.40
pKi [2]: 5.90

Compound: Cc1ccc(CNc2nc(N)nc3[nH]c4cc(C)c(O)cc4c23)cc1
pIC50 [3]: < 4.00
Ki [1]: Not Active
pIC50 [4]: < 4.00
pIC50 [5]: < 4.00
pIC50 (Myotonin-protein kinase): < 4.00
pIC50 [6]: < 4.00
pKi [2]: 5.25
pIC50 [7]: < 4.00
pIC50 [8]: < 4.00
pIC50 [9]: < 4.00
pIC50 [10]: < 4.00
solubility [11]: Soluble
pIC50 (Wee1-like protein kinase): < 4.00
pIC50 [12]: < 4.00
pIC50 [13]: < 4.00
pIC50 [14]: < 4.00

Compound: Cc1cc2[nH]c3nc(N)nc(NCc4ccccc4)c3c2cc1O
pKi [1]: 5.32
pKi [2]: 6.19

Compound: COc1ccccc1CNc1nc(N)nc2[nH]c3ccc(O)cc3c12
pKi [1]: 6.07
inhibition of growth at 10 µM (HOP-62): 63%
inhibition of growth at 10 µM (BT-549): 37%
pKi [2]: 5.73
inhibition of growth at 10 µM (Hs-578T): 41%
inhibition of growth at 10 µM (MDA-MB-231): 73%
inhibition of growth at 10 µM (MDA-MB-468): 55%
inhibition of growth at 10 µM (HOP-92): 66%
inhibition of growth at 10 µM (NCI-H460): 82%

Further lines, with some results ahead:

pKi [2]: 6.92
Compound: COc1ccc(CNc2nc(N)nc3[nH]c4ccc(O)cc4c23)cc1

pKi [1]: 4.87
pKi [2]: 6.21
Compound: COc1cc2[nH]c3nc(N)nc(NCc4ccccc4)c3c2cc1O

pKi [1]: 5.49
pKi [2]: 7.10
Compound: Nc1nc(NCc2ccc(Cl)cc2)c2c(n1)[nH]c1ccc(O)cc12
inhibition of growth at 10 µM (HOP-62): 31%
inhibition of growth at 10 µM (BT-549): 24%
inhibition of growth at 10 µM (Hs-578T): 33%
inhibition of growth at 10 µM (MDA-MB-231): 65%
inhibition of growth at 10 µM (MDA-MB-468): 71%
inhibition of growth at 10 µM (HOP-92): 57%
inhibition of growth at 10 µM (NCI-H460): 25%

pKi [1]: 5.71
pKi [2]: 6.04
Compound: C[C@@H](Nc1nc(N)nc2[nH]c3ccc(O)cc3c12)c1ccccc1

Ki [1]: Not Active
pKi [2]: 6.57
Compound: Nc1nc(NCc2ccccc2)c2c(n1)[nH]c1cc(Cl)c(O)cc12
inhibition of growth at 10 µM (HOP-62): 20%
inhibition of growth at 10 µM (BT-549): 21%
inhibition of growth at 10 µM (Hs-578T): 16%
inhibition of growth at 10 µM (MDA-MB-231): 34%
inhibition of growth at 10 µM (MDA-MB-468): 28%
inhibition of growth at 10 µM (HOP-92): 19%
inhibition of growth at 10 µM (NCI-H460): 5%

pKi [1]: 5.56
pKi [2]: 6.15
Compound: Nc1nc(NCc2ccccc2)c2c(n1)[nH]c1ccc(O)cc12

pKi [2]: 5.23
Compound: COc1ccc(CNc2nc(N)nc3[nH]c4cc(C)c(O)cc4c23)cc1

pKi [1]: 5.14
pKi [2]: 5.39
Compound: COc1ccccc1CNc1nc(N)nc2[nH]c3cc(C)c(O)cc3c12

pKi [2]: 6.05
Compound: Cc1cc2[nH]c3nc(N)nc(NCc4cccc(Cl)c4)c3c2cc1O

pKi [1]: 5.49
pKi [2]: 7.05
Compound: Cc1ccc(CNc2nc(N)nc3[nH]c4ccc(O)cc4c23)cc1

pKi [2]: 6.54
Compound: Nc1nc(NCc2cccc(Cl)c2)c2c(n1)[nH]c1ccc(O)cc12
